Data as given in ChEMBL document CHEMBL1806401, “Highly improved metabolic stability and pharmacokinetics of indium-111-DOTA-gastrin conjugates for targeting of the gastrin receptor” (J Med Chem, 2011).
Peptide text beside a SMILES is read from it.

Columns and labels:
[1] = target: T1, Gastrin/cholecystokinin type B receptor (Homo sapiens, UniProt P32239); assay: Displacement of [125I]CCK from gastrin receptor isolated from human tumor tissues
T1 sequence (P32239 whole entry): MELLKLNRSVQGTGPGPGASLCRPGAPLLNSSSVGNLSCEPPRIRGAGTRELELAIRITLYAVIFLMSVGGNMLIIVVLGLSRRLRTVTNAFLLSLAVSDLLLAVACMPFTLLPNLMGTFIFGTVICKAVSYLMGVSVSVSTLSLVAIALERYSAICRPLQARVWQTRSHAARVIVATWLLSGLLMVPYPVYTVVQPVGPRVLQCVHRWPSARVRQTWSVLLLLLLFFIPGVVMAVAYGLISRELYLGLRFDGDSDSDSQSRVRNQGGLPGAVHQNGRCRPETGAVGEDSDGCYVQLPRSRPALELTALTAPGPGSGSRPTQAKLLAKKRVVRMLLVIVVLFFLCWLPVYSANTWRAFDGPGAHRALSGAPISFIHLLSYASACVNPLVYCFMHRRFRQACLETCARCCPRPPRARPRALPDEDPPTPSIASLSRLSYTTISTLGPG
In short: (§1)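 Surgically resected human tumor tissues expressing CCK-1 or gastrin receptors; 125I-CCK incubation medium with increasing amounts of competitor added to generate competitive inhibition curves.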

[2] = target: T2, Cholecystokinin receptor type A (Homo sapiens, UniProt P32238); assay: Displacement of [125I]CCK from CCK1 receptor isolated from human tumor tissues; in short: as §1
T2 sequence (P32238 whole entry): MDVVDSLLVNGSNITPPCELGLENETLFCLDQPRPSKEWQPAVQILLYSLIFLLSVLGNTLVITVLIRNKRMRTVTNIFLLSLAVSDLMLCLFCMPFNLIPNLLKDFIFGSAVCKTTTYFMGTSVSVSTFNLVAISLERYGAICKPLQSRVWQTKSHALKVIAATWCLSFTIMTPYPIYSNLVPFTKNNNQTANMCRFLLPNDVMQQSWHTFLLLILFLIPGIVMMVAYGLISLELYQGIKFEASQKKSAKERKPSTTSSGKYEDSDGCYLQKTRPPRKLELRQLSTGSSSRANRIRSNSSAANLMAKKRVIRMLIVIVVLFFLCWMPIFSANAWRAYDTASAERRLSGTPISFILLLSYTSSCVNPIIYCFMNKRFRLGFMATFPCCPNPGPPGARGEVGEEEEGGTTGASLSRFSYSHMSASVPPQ

[3] = target: T3, Gastrin/cholecystokinin type B receptor (Rattus norvegicus, UniProt P30553); assay: Agonist activity at gastrin receptor in rat AR4-2J cells assessed as intracellular calcium mobilization by fluorescence assay; assay type: functional, cell-based
T3 sequence (P30553 whole entry): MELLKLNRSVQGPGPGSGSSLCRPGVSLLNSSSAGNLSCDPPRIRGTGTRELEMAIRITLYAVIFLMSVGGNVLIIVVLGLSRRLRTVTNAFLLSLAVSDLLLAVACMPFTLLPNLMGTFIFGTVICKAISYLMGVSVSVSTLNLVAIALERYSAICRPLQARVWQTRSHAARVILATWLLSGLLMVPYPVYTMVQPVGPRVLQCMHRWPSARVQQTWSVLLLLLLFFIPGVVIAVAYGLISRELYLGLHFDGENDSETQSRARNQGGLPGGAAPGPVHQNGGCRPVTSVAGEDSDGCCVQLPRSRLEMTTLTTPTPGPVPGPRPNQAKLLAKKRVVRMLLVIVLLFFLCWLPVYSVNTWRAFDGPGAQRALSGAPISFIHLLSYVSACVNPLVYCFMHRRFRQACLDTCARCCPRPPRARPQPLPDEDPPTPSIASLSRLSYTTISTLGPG
In short: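 AR4-2J cells seeded 50 000/well, cultured 1 day at 37 C, 5% CO2, then loaded with Ca dye in HBSS/20 mM HEPES with 2.5 mM probenecid for 1 h at 37 C. Peptides added as 1:3 serial dilutions in HBSS/HEPES/0.1% BSA/0.05% pluronic acid, diluted 1:6 on addition. Fluorescence (ex 485/em 525 nm) read 4 min at room temperature; Fmax with ionomycin; EC50 from four-parameter fit.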

SMILES: CSCC[C@H](NC(=O)[C@H](Cc1c[nH]c2ccccc12)NC(=O)CNC(=O)[C@H](Cc1ccc(O)cc1)NC(=O)[C@H](C)NC(=O)[C@@H](CO)NC(=O)[C@@H](CO)NC(=O)[C@@H](CO)NC(=O)CN1CCN(CC(=O)O)CCN(CC(=O)O)CCN(CC(=O)O)CC1)C(=O)N[C@@H](CC(=O)O)C(=O)N[C@@H](Cc1ccccc1)C(N)=O
- IC50 [1]: 0.6 nM
- IC50 [2]: > 700 nM

SMILES: CSCC[C@H](NC(=O)[C@H](Cc1c[nH]c2ccccc12)NC(=O)CNC(=O)[C@H](Cc1ccc(O)cc1)NC(=O)[C@H](C)NC(=O)[C@@H](CCC(N)=O)NC(=O)[C@@H](CCC(N)=O)NC(=O)CN1CCN(CC(=O)O)CCN(CC(=O)O)CCN(CC(=O)O)CC1)C(=O)N[C@@H](CC(=O)O)C(=O)N[C@@H](Cc1ccccc1)C(N)=O
- IC50 [1]: 0.8 nM
- IC50 [2]: > 700 nM

SMILES: CCCC[C@H](NC(=O)[C@H](Cc1c[nH]c2ccccc12)NC(=O)CNC(=O)[C@H](Cc1ccc(O)cc1)NC(=O)[C@H](C)NC(=O)[C@@H](CCC(N)=O)NC(=O)[C@@H](CCC(N)=O)NC(=O)[C@@H](CCC(N)=O)NC(=O)CN1CCN(CC(=O)O)CCN(CC(=O)O)CCN(CC(=O)O)CC1)C(=O)N[C@@H](CC(=O)O)C(=O)N[C@@H](Cc1ccccc1)C(N)=O
- IC50 [1]: 1.6 nM
- IC50 [2]: > 700 nM

SMILES: CSCC[C@H](NC(=O)[C@H](Cc1c[nH]c2ccccc12)NC(=O)CNC(=O)[C@H](Cc1ccc(O)cc1)NC(=O)[C@H](C)NC(=O)[C@@H](CCC(N)=O)NC(=O)[C@@H](CCC(N)=O)NC(=O)[C@@H](CCC(N)=O)NC(=O)[C@@H](CCC(N)=O)NC(=O)CN1CCN(CC(=O)O)CCN(CC(=O)O)CCN(CC(=O)O)CC1)C(=O)N[C@@H](CC(=O)O)C(=O)N[C@@H](Cc1ccccc1)C(N)=O
- IC50 [1]: 2.4 nM
- IC50 [2]: > 700 nM

SMILES: CSCC[C@H](NC(=O)[C@H](Cc1c[nH]c2ccccc12)NC(=O)CNC(=O)[C@H](Cc1ccc(O)cc1)NC(=O)[C@H](C)NC(=O)[C@H](CCC(=O)O)NC(=O)[C@H](CCC(=O)O)NC(=O)[C@H](CCC(=O)O)NC(=O)[C@H](CCC(=O)O)NC(=O)[C@H](CCC(=O)O)NC(=O)[C@H](CCC(=O)O)NC(=O)CN1CCN(CC(=O)O)CCN(CC(=O)O)CCN(CC(=O)O)CC1)C(=O)N[C@@H](CC(=O)O)C(=O)N[C@@H](Cc1ccccc1)C(N)=O
- IC50 [1]: 0.7 nM
- IC50 [2]: > 700 nM

SMILES: CSCC[C@H](NC(=O)[C@H](Cc1c[nH]c2ccccc12)NC(=O)CNC(=O)[C@H](Cc1ccc(O)cc1)NC(=O)[C@H](C)NC(=O)[C@@H](CO)NC(=O)[C@@H](CO)NC(=O)CN1CCN(CC(=O)O)CCN(CC(=O)O)CCN(CC(=O)O)CC1)C(=O)N[C@@H](CC(=O)O)C(=O)N[C@@H](Cc1ccccc1)C(N)=O
- IC50 [1]: 0.9 nM
- IC50 [2]: > 700 nM

SMILES: CSCC[C@H](NC(=O)[C@H](Cc1c[nH]c2ccccc12)NC(=O)CNC(=O)[C@H](Cc1ccc(O)cc1)NC(=O)[C@H](C)NC(=O)[C@@H](CCC(N)=O)NC(=O)[C@@H](CCC(N)=O)NC(=O)[C@@H](CCC(N)=O)NC(=O)CN1CCN(CC(=O)O)CCN(CC(=O)O)CCN(CC(=O)O)CC1)C(=O)N[C@@H](CC(=O)O)C(=O)N[C@@H](Cc1ccccc1)C(N)=O (HELM PEPTIDE1{[O=C(O)CN1CCN(CC(=O)O)CCN(CC(=O)[*:2])CCN(CC(=O)O)CC1].[dQ].[dQ].[dQ].A.Y.G.W.M.D.F.[am]}$$$$V2.0)
- IC50 [1]: 3.6 nM
- EC50 [3]: 0.27 nM
- IC50 [2]: > 700 nM

SMILES: CSCC[C@H](NC(=O)[C@H](Cc1c[nH]c2ccccc12)NC(=O)CNC(=O)[C@H](Cc1ccc(O)cc1)NC(=O)[C@H](C)NC(=O)[C@@H](CCC(N)=O)NC(=O)[C@@H](CCC(N)=O)NC(=O)[C@@H](CCC(N)=O)NC(=O)[C@@H](CCC(N)=O)NC(=O)[C@@H](CCC(N)=O)NC(=O)[C@@H](CCC(N)=O)NC(=O)CN1CCN(CC(=O)O)CCN(CC(=O)O)CCN(CC(=O)O)CC1)C(=O)N[C@@H](CC(=O)O)C(=O)N[C@@H](Cc1ccccc1)C(N)=O (HELM PEPTIDE1{[O=C(O)CN1CCN(CC(=O)O)CCN(CC(=O)[*:2])CCN(CC(=O)O)CC1].[dQ].[dQ].[dQ].[dQ].[dQ].[dQ].A.Y.G.W.M.D.F.[am]}$$$$V2.0)
- IC50 [1]: 2.4 nM
- EC50 [3]: 0.41 nM
- IC50 [2]: > 700 nM
